Source: PubChem BioAssay
Most compounds without a hit are left out; they make up all but 2.2% or so of the library.
DNMT1 inh – inhibitors of human DNMT1; P26358; DNMT1 molecular beacon, Hinp1I cleavage, fluorescence; inhibition (reported as % activation of signal), % at 10 µM; actives 0.83% (n = 360,000); AID 588458; in the data active = inhibition above about 50%
LMPTP block – LMPTP (human) inhibition | actives 0.22% (n = 360,000) | P24666 | AID 651560 | inhibition, % at 20 µM | recombinant LMPTP-A, OMFP fluorogenic substrate, fluorescence intensity;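 active = compounds that cut the enzyme signal by at least half of the control window in the single-dose screen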;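 also: plate controls were DMSO wells with enzyme plus substrate for no effect and substrate without enzyme for full effect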
Target sequence (P24666 whole entry, looked up): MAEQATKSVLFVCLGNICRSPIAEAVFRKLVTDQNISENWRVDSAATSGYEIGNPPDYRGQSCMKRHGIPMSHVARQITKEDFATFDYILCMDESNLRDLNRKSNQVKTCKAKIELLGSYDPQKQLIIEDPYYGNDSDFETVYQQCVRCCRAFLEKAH
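Assay system: LMPTP-A, protein tyrosine phosphatase of low molecular weight / Medium: pH 6.0 Bis-Tris buffer with DTT and Triton X-100 / Schedule: 50 min enzyme reaction at room temperature, protected from light / Measured by: endpoint fluorescence intensity from OMFP dephosphorylation / Read-out basis: % inhibition relative to no-enzyme and uninhibited control wells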
Scp1 inh – blocks human Scp-1 phosphatase activity. Recombinant Scp1, phosphopeptide, malachite green phosphate absorbance. inhibition, % at 20 µM. actives 0.88% (n = 340,000);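 active = inhibition above about 50% at 20 µM, limit read from the data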;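 also: plate controls were DMSO wells with enzyme for no effect and wells lacking enzyme for full effect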
Target sequence (Q9GZU7 76-261 limits assumed): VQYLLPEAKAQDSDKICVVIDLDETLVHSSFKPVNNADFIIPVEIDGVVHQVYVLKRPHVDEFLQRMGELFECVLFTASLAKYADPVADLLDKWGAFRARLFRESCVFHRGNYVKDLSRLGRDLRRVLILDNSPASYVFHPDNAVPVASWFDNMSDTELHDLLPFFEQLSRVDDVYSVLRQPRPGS
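Times: enzyme reaction 45 min at room temperature, colour 5 min, stabilisation 30 min. Material: SCP-1 catalytic fragment, aa 76-261. Medium: Acidic Tris acetate buffer with magnesium and detergent. Signal: colorimetric free-phosphate detection, absorbance 630 nm. Read-out basis: % inhibition of SCP-1 phosphate liberation. Reagent: Phosphorylated 17-residue peptide substrate.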
STEP inh – inhibitors of human striatal-enriched phosphatase STEP; P54829; recombinant STEP, OMFP fluorogenic substrate, fluorescence; inhibition, % at 20 µM; actives 0.25% (n = 360,000); AID 588621;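 active = inhibition at 20 µM, scaled per plate between control wells, above about 37%, limit read from the data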;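 also: 0% = DMSO with enzyme and substrate and 100% = substrate only without enzyme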
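System: STEP phosphatase, cell-free reaction; Buffer or medium: Bis-Tris pH 6.0 buffer with DTT, detergent; Incubation: 20 min at room temperature, dark; Measured by: fluorescence, 480/540 nm.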
GRK2 aptamer HTS – inhibitors of human GRK2 displacing RNA aptamer; P25098; bead flow cytometry, FAM-aptamer displacement from GRK2; inhibition of aptamer binding, % at 10 µM; actives 0.59% (n = 330,000);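 active = inhibition of aptamer binding above 40%, roughly 3 SD of noise, on plates passing a quality check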;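 also: median bead fluorescence of bound FAM aptamer so fluorescent compounds give negative values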
SUMO1-SIM PPI – modulators of human SUMO1-mediated protein-protein interactions | SUMO1 binding to a labelled peptide, TR-FRET, 1 h | actives 0.33% (n = 360,000) | inhibition, % at 20 µM | P63165; in the data active = inhibition above about 37%
Target sequence (P63165 whole entry, looked up): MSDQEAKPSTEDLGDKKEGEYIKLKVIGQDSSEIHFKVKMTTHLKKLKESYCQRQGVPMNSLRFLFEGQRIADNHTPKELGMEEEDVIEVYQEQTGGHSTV
GRK2 inh confirm – confirmation of human GRK2 inhibitors displacing RNA aptamer; shares compounds with GRK2 aptamer HTS; bead-bound GRK2, FAM-aptamer displacement, flow cytometry; aptamer displacement, % at 10 µM; actives 4% (n = 2,000); AID 504451;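 active = aptamer displacement above 40%, near three times the noise of non-fluorescent compounds, on plates passing quality checks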;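 also: negative values mostly reflect intrinsic compound fluorescence rather than true enhancement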
FAM quench CP1 – quenches fluorescent RNA aptamer, GRK2 hit artifact; shares compounds with GRK2 aptamer HTS; Carboxyfluorescein RNA aptamer on beads, flow cytometry quenching; hits give low values; fluorescence response (% of DMSO), % at 10 µM; 2,000 tested, under 10 active; AID 504580;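 active = compounds that quench the bead-bound fluorescent RNA probe, cutting fluorescence to under half of the solvent control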;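 also: counterscreen run without GRK2 so only probe quenching by compound is measured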
* = called active by the depositor.

Results for CN(C(=O)c1cccc(NC(=O)Cc2ccc(NC(=O)C3CCN(C(=O)C4CCCC4)CC3)cc2)c1)C1CCCC1 ?
DNMT1 inh: -1; LMPTP block: -1; Scp1 inh: 21; STEP inh: -1; SUMO1-SIM PPI: 0

What do the screens show for `Cc1cc(C)cc(NC(=O)c2cccc(NC(=O)c3ccco3)c2)c1`?
DNMT1 inh: 4; LMPTP block: 1; Scp1 inh: -19; STEP inh: -1; GRK2 aptamer HTS: 0; SUMO1-SIM PPI: -3; GRK2 inh confirm: -1; FAM quench CP1: 90

Results for COc1ccc(S(=O)(=O)N2CCCCC2)cc1NC(=O)c1ccc(N2CCCC2=O)cc1 ?
DNMT1 inh: 1; LMPTP block: -1; Scp1 inh: -13; STEP inh: 0; GRK2 aptamer HTS: 79*; SUMO1-SIM PPI: 0; GRK2 inh confirm: 1; FAM quench CP1: 101

What do the screens show for `CC1=NN2C(=N)/C(=C\c3cc(C)n(Cc4ccccc4)c3C)C(=O)N=C2S1`?
DNMT1 inh: 2; LMPTP block: 0; Scp1 inh: -1; STEP inh: -1; GRK2 aptamer HTS: 0; SUMO1-SIM PPI: -12

What do the screens show for `COc1ccc(CCNCC(C)c2ccccc2)cc1` (stereo unspecified)?
DNMT1 inh: 1; LMPTP block: -2; Scp1 inh: -19; STEP inh: 1; GRK2 aptamer HTS: 4; SUMO1-SIM PPI: 2; GRK2 inh confirm: 0; FAM quench CP1: 106

What do the screens show for `COc1cccc(C2=NO[C@@H]3C(=O)N(Cc4ccccc4)C(=O)[C@H]23)c1OC`?
DNMT1 inh: 0; LMPTP block: 0; Scp1 inh: -20; STEP inh: 0; GRK2 aptamer HTS: 2; SUMO1-SIM PPI: -2

How did CC(C)Cc1ccc(C#N)c(SCC(N)=O)n1 do in these assays?
DNMT1 inh: 4; LMPTP block: -1; Scp1 inh: -11; STEP inh: -3; GRK2 aptamer HTS: 75*; SUMO1-SIM PPI: 4; GRK2 inh confirm: 2; FAM quench CP1: 91

Results for CCN(CC)CCCN(C(=O)c1ccco1)c1nc(-c2ccc(Cl)cc2)cs1 ?
DNMT1 inh: 0; LMPTP block: 0; Scp1 inh: 0; STEP inh: 3; GRK2 aptamer HTS: 66*; SUMO1-SIM PPI: 2; GRK2 inh confirm: -15; FAM quench CP1: 99

Results for O=Cc1ccc(-c2ccccc2C(=O)O)o1 ?
DNMT1 inh: 6; LMPTP block: 2; Scp1 inh: 5; STEP inh: -3; GRK2 aptamer HTS: 5; SUMO1-SIM PPI: -2

How did COc1cc2c(cc1OC)C(C)N(C(=O)c1cccs1)CC2 (stereo unspecified) do in these assays?
DNMT1 inh: -1; LMPTP block: -2; Scp1 inh: -5; STEP inh: -2; GRK2 aptamer HTS: 81*; SUMO1-SIM PPI: 4; GRK2 inh confirm: -4; FAM quench CP1: 102

How did O=C(CCS(=O)(=O)c1ccc(Br)cc1)Nc1ccccn1 do in these assays?
DNMT1 inh: 6; LMPTP block: -1; Scp1 inh: 2; STEP inh: 0; GRK2 aptamer HTS: 14; SUMO1-SIM PPI: 1; GRK2 inh confirm: 4; FAM quench CP1: 99

What do the screens show for `O=C(N/N=C/c1cccc(F)c1)c1c(O)c2ccccc2[nH]c1=O`?
DNMT1 inh: 21; LMPTP block: 7; Scp1 inh: -10; STEP inh: -5; GRK2 aptamer HTS: 70*; SUMO1-SIM PPI: 0; GRK2 inh confirm: 4; FAM quench CP1: 94

How did Cc1ccc(N2CC(C(=O)Nc3cccc(C(=O)NC4CC4)c3)CC2=O)cc1 (stereo unspecified) do in these assays?
DNMT1 inh: 23; LMPTP block: -1; Scp1 inh: 19; STEP inh: 0; GRK2 aptamer HTS: 6; SUMO1-SIM PPI: 5; GRK2 inh confirm: 6; FAM quench CP1: 98
